According to ChEMBL document CHEMBL1125553, “Bioisosteric replacement of the alpha-amino carboxylic acid functionality in 2-amino-5-phosphonopentanoic acid yields unique 3,4-diamino-3-cyclobutene-1,2-dione containing NMDA antagonists” (J Med Chem, 1992):
One block for each compound: values may come before it.

Columns and labels:
[1] = target: T1, Glutamate receptor ionotropic, AMPA (Rattus norvegicus, UniProt P19490+P19491+P19492+P19493); experiment: The compound was tested for its affinity against AMPA receptor in rats
[2] = target: Glutamate receptor ionotropic, kainate; experiment: Compound was tested or its affinity against ionotropic glutamate receptor ionotropic kainate in rats
[3] = target: T2, Glutamate NMDA receptor (Rattus norvegicus) (UniProt P35439+Q00959+Q00960+Q00961+Q62645+Q8VHN2+Q9R1M7); experiment: The compound was tested for the inhibition of N-methyl-D-aspartate glutamate receptor in rats using [3H]CPP as uM; settings: concentration not given here
Summary of the method: (§1)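 Rat brain crude synaptic membranes, Triton X-100 treated, frozen at -70 °C, thawed, washed once, resuspended in Tris HCl buffer at 0.3–0.5 mg protein/mL (Lowry). NMDA receptor affinity measured by displacement of [3H]CPP binding.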

Mus musculus [4] = species on record: Mus musculus; experiment: (§2) Effective dose against NMDA-induced lethality in male Swiss-albino mice; assay type: ADME, organism-based; settings: in vivo
Glutamate NMDA receptor [5] = experiment: The compound was tested for its affinity against N-methyl-D-aspartate glutamate receptor in rats using [3H]CPP as radioligand
Summary of the method: (§3)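 Rat brain crude synaptic membranes treated with 0.04% Triton X-100 and stored frozen at -70 °C. Before use they were thawed, washed once in Tris HCl buffer and resuspended at 0.3–0.5 mg protein/mL (Lowry). NMDA receptor affinity was measured as displacement of [3H]CPP binding to these membranes.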

Glutamate NMDA receptor [6] = experiment: Inhibition of [3H]CPP binding to rat N-methyl-D-aspartate glutamate receptor; assay type: protein-complex assay; summary of the method: as §3
[7] = target: T1, Glutamate receptor ionotropic, AMPA; experiment: Compound was tested or its affinity against AMPA receptor in rats
[8] = target: T2, Glutamate NMDA receptor (Rattus norvegicus); experiment: The compound was tested for its affinity against N-methyl-D-aspartate glutamate receptor in rats using [3H]CPP as uM; settings: concentration not given here; summary of the method: as §1
[9] = target: T2, Glutamate NMDA receptor (Rattus norvegicus); experiment: The compound was tested for the inhibition of N-methyl-D-aspartate glutamate receptor in rats using [3H]-CPP as uM; settings: concentration not given here; summary of the method: as §1
Mus musculus [10] = species on record: Mus musculus; experiment: Effective dose against NMDA-induced lethality in male Swiss-albino mice was determined at a concentration of 50 uM; assay type: organism-based; settings: in vivo
Rattus norvegicus = species on record: Rattus norvegicus; experiment: Ability to displace [3H]TCP from rat brain; assay type: functional
Mus musculus [11] = species on record: Mus musculus; experiment: as §2; assay type: functional
Glutamate NMDA receptor [12] = experiment: Compound tested for affinity towards N-methyl-D-aspartate glutamate receptor by measuring their ability to displace [3H]TCP from rat brain

SMILES: Nc1c(NCCP(=O)(O)O)c(=O)c1=O
ED50 (Mus musculus [4]): 29 mg/kg | IC50 (Glutamate NMDA receptor [5]): 470 nM

SMILES: Nc1c(NCCCP(=O)(O)O)c(=O)c1=O
ED50 (Mus musculus [4]): > 100 mg/kg | IC50 (Glutamate NMDA receptor [5]): 2600 nM

SMILES: O=C(O)CCNc1c(O)c(=O)/c1=N\Cc1ccccc1
IC50 (Glutamate NMDA receptor [6]): > 100 µM

SMILES: Nc1c(NCCCCP(=O)(O)O)c(=O)c1=O
ED50 (Mus musculus [4]): > 30 mg/kg | inhibition [8]: 68%

SMILES: CN(CCP(=O)(O)O)c1c(N)c(=O)c1=O
Inhibition (Mus musculus [10]): 50% | IC50 (Glutamate NMDA receptor [5]): 1000 nM

SMILES: NC(CCCCCP(=O)(O)O)C(=O)O (stereo not drawn) [AP-7]
ED50 (Mus musculus [11]): 38 mg/kg | IC50 (Glutamate NMDA receptor [6]): 0.39 µM

SMILES: CCOC(=O)C/N=c1\c(O)c(O)c1=N
IC50 (Glutamate NMDA receptor [6]): 190 µM

SMILES: N[C@@H](Cn1oc(=O)[nH]c1=O)C(=O)O [QUISQUALATE]
IC50 (Glutamate NMDA receptor [6]): > 100 µM

SMILES: Nc1c(NCP(=O)(O)O)c(=O)c1=O
ED50 (Mus musculus [4]): > 100 mg/kg | IC50 (Glutamate NMDA receptor [5]): > 10000 nM

SMILES: Nc1c(NCC(=O)O)c(=O)c1=O
IC50 [1]: > 100 µM | IC50 [2]: > 100 µM

Next, values leading:

IC50 [1]: > 100 µM | IC50 [2]: > 100 µM | inhibition [3]: 46%
SMILES: C=C(C)CN(CC(=O)O)c1c(N)c(=O)c1=O

IC50 (Glutamate NMDA receptor [6]): > 10 µM
SMILES: NS(=O)(=O)c1cccc2c1c([N+](=O)[O-])cc1nc(O)c(O)nc12 [NBQX]

IC50 [7]: > 100 µM | IC50 [2]: > 100 µM | IC50 (Glutamate NMDA receptor [6]): 10 µM
SMILES: C=CCN(CC(=O)O)c1c(N)c(=O)c1=O

IC50 [1]: > 100 µM | IC50 [2]: > 100 µM | inhibition [9]: 50%
SMILES: Nc1c(N(CC(=O)O)Cc2ccccc2)c(=O)c1=O

IC50 [1]: > 100 µM | IC50 [2]: > 100 µM | IC50 (Glutamate NMDA receptor [6]): 5.2 µM
SMILES: Nc1c(NCCn2oc(=O)[nH]c2=O)c(=O)c1=O

IC50 (Glutamate NMDA receptor [6]): 20 µM
SMILES: C/N=c1\c(O)c(O)\c1=N/CCC(=O)O

IC50 (Rattus norvegicus): 941 µM
SMILES: Nc1c(NCCC(=O)O)c(=O)c1=O

IC50 (Glutamate NMDA receptor [12]): 45 µM
SMILES: O=C(O)C1CN(CCCP(=O)(O)O)CCN1 (stereo not drawn)
